From ChEMBL document CHEMBL2440030, “Insights into soluble guanylyl cyclase activation derived from improved heme-mimetics” (J Med Chem, 2013)
Active and inactive are the calls of the source. No cut-off for these calls is given here.

Species on record: Rattus norvegicus
Experiment: Activation of soluble guanylyl cyclase in Wistar rat aortic smooth muscle cell assessed as increase of cGMP accumulation at 1 uM after 15 mins by enzyme immunoassay
Summary of the method: (§1)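 Confluent rat aortic smooth muscle cells were exposed to vehicle or compound (0.01−1 μM) for 15 min, alone or together with 1 μM BAY 58-2667. cGMP was then extracted and quantified. Values are means ± SEM, n = 4.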

Activity | SMILES
inactive | O=C(O)CCCCCN(CCc1ccccc1OCc1ccc(CCc2ccccc2)cc1)Cc1ccc(C(=O)O)cc1
Active | O=C(O)CCCCN(CCc1ccccc1OCc1ccc(-c2ccc(OCc3ccccc3)cc2)cc1)Cc1ccc(C(=O)O)cc1
Active | COc1ccc(COc2ccc(-c3ccc(COc4ccccc4CCN(CCCCC(=O)O)Cc4ccc(C(=O)O)cc4)cc3)cc2)cc1
Active | O=C(O)CCCC(=O)N(CCc1ccccc1OCc1ccc(-c2ccc(OCc3ccccc3)cc2)cc1)Cc1ccc(C(=O)O)cc1
inactive | O=C(O)CCCN(CCc1ccccc1OCc1ccc(CCc2ccccc2)cc1)Cc1ccc(C(=O)O)cc1
Active | O=C(O)CCCCN(CCc1ccccc1OCc1ccc(-c2ccc(Oc3ccccc3)cc2)cc1)Cc1ccc(C(=O)O)cc1

Species on record: Rattus norvegicus
Experiment: Activation of soluble guanylyl cyclase in Wistar rat aortic smooth muscle cell assessed as increase of cGMP accumulation after 15 mins by enzyme immunoassay
Summary of the method: as §1

Activity | SMILES
Dose-dependent effect | O=C(O)CCCCN(CCc1ccccc1OCc1ccc(-c2ccc(Oc3ccccc3)cc2)cc1)Cc1ccc(C(=O)O)cc1

Species on record: Rattus norvegicus
Experiment: Inhibition of soluble guanylyl cyclase in Wistar rat aortic smooth muscle cell assessed as reduction of cGMP accumulation at 1 uM after 15 mins by enzyme immunoassay
Summary of the method: as §1

inhibition | SMILES
80% | O=C(O)CCCCC(=O)N(CCc1ccccc1OCc1ccc(CCc2ccccc2)cc1)Cc1ccc(C(=O)O)cc1
80% | O=C(O)CCC(=O)N(CCc1ccccc1OCc1ccc(CCc2ccccc2)cc1)Cc1ccc(C(=O)O)cc1
80% | O=C(O)CCCC(=O)N(CCc1ccccc1OCc1ccc(CCc2ccccc2)cc1)Cc1ccc(C(=O)O)cc1
